Consider 1 compound from ChEMBL document CHEMBL1938334, “Quinoline tricyclic derivatives. Design, synthesis and evaluation of the antiviral activity of three new classes of RNA-dependent RNA polymerase inhibitors” (Bioorg Med Chem, 2011).

The subject of one series is CCRF-CEM. As to the kind of experiment: Cytotoxicity against human CCRF-CEM cells after 96 hrs by MTT assay. It counts as functional. In short, it runs like this:
(§1)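 Cells were seeded at 1×10^5 cells/mL: leukaemia/lymphoma lines in RPMI-1640, solid tumour and fibroblast lines in specific media, all with 10% FCS. Serial compound dilutions were applied for 96 h at 37 °C, 5% CO2, under conditions allowing controls at least three rounds of multiplication. Viability was read by MTT. CC50 by linear regression. Mean of three determinations.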

The next series concerns WIL2-NS. In words: Cytotoxicity against human WIL2-NS cells after 96 hrs by MTT assay. It counts as functional. Summed up:
as §1

Another series has as its system MCF7. In words: Cytotoxicity against human MCF7 cells after 96 hrs by MTT assay. The series is classed as functional. The settings on record: MCF7, 96 h. Summed up:
as §1
In general terms: Tetrazolium dyes change colour on reduction, which living cells bring about.

In a further series the test system is SK-MES-1. As to the kind of experiment: Cytotoxicity against human SKMES1 cells after 96 hrs by MTT assay. It counts as functional. Conditions: SK-MES-1, 96 h. In short, it runs like this:
as §1

The next series relates to DU-145. In words: Cytotoxicity against human DU145 cells after 96 hrs by MTT assay. It counts as functional. The settings on record: DU-145, 96 h. Summed up:
as §1

Series [1] in a line: Cytotoxicity against human MRC5 cells after 96 hrs by MTT assay. It counts as cell-based. Summed up: as §1
Series [2] can be described thus: Cytotoxicity against human MT4 cells after 96 hrs by MTT assay. It counts as cell-based. Summed up:
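Exponentially growing MT-4 cells seeded at 1×10^5 cells/mL in RPMI-1640 with 10% FBS, penicillin and streptomycin. Incubated with serial compound dilutions at 37 °C, 5% CO2 for 96 h; viability by MTT. CC50 by linear regression relative to untreated controls; mean of three independent determinations.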

For series [3], the system named is Human immunodeficiency virus 1. As to the kind of experiment: Antiviral activity against HIV1 3B infected in human MT4 cells assessed as inhibition of virus-induced cytopathogenicity after 4 days by MTT assay. It counts as functional, organism-based. The settings on record: Human immunodeficiency virus 1, 3B, MT4, 96 h. In short, it runs like this: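 MT-4 cells (1×10^4 per well) were infected with HIV-1 IIIB at 100 CCID50, m.o.i. 0.01, together with serial compound dilutions. Viability was read by MTT after 4 days at 37 °C. EC50 was taken by linear regression versus untreated controls. Mean of three determinations.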

Series [4] is described as follows: Cytotoxicity against MDBK cells after 48 to 96 hrs by MTT assay. Conditions: cattle. The series is classed as cell-based, Bos taurus. In short, it runs like this:
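MDBK seeded at 6×10^5 and BHK at 1×10^6 cells/mL in MEM-Earle's with L-glutamine, 1 mM pyruvate, kanamycin, plus 10% horse serum (MDBK) or 10% FBS (BHK). Cells were grown at 37 °C, 5% CO2 with serial compound dilutions (DMSO stocks diluted in medium). Viability by MTT after 48–96 h. CC50 was taken by linear regression versus untreated controls; three independent determinations.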

The nature of series [5]: Cytotoxicity against african green monkey Vero 76 cells after 48 to 96 hrs by crystal violet staining. The settings on record: chlorocebus sabaeus. It counts as cell-based. Summed up: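 Vero-76 cells were seeded at 4×10^5 cells/mL in D-MEM with L-glutamine, kanamycin and 10% FBS, then exposed to serial compound dilutions at 37 °C, 5% CO2 for 48–96 h. Viability was read by crystal violet staining. 50% cytotoxic concentration by linear regression relative to untreated controls; mean of three independent determinations.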

The test system of the next series is Coxsackievirus B5. In words: Antiviral activity against Human coxsackievirus B5 Ohio-1 infected in african green monkey Vero 76 cells assessed as reduction of virus-induced plaque formation after 3 days using crystal violet staining. The series is classed as functional, organism-based. Conditions: Enterovirus B, Ohio-1, Vero, 72 h.
The subject of the next series is Poliovirus 1. In words: Antiviral activity against Human poliovirus 1 strain Sabin Chat infected in african green monkey Vero 76 cells assessed as virus-induced reduction of plaque formation after 2 days using crystal violet staining. It counts as functional, cell-based. The settings on record: Enterovirus C, 48 h.
For the next series, the system named is Human orthopneumovirus. In words: Antiviral activity against Human respiratory syncytial virus A2 infected in african green monkey Vero 76 cells assessed as reduction of virus-induced plaque formation after 5 days using crystal violet staining. It counts as functional, organism-based. The settings on record: 120 h.
Series [6] concerns Vesicular stomatitis Indiana virus. As to the kind of experiment: Antiviral activity against clinical isolate Vesicular stomatitis Indiana virus infected in african green monkey Vero 76 cells assessed as reduction of virus-induced plaque formation after 2 days using crystal violet staining. It counts as functional, organism-based. The settings on record: 48 h.
Series [7] can be described thus: Selectivity index, ratio of EC50 for Bovine viral diarrhea virus 1-NADL to CC50 for MDBK cells. Summed up:
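CC50 was measured in mock-infected MDBK cells seeded at 6×10^5 cells/mL in MEM-E with 10% horse serum and treated with serial compound dilutions for 48–96 h; viability by MTT. EC50 came from BVDV NADL CPE protection in MDBK cells at m.o.i. 0.01, 3–4 days, MTT. Both were obtained by linear regression.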

Series [8] can be described thus: Cytotoxicity against human GS4.1 cells. It counts as cell-based. In short, it runs like this: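 Huh-7 cells carrying HCV genotype 1b subgenomic replicon, grown in D-MEM/10% FBS with 0.5 mg/mL G418. Seeded at 7.5×10^3 cells/well with two-fold serial dilutions (top 75 μM), incubated 72 h at 37 °C. Viability by MTS-type Cell Titer 96 Aqueous One reagent; CC50 from % cytotoxicity versus concentration curves.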

The next series deals with Hepatitis C virus. In words: Antiviral activity against HCV1b infected in human GS4.1 cells assessed as inhibition of virus-induced cytopathogenicity by measuring viral NS4A protein level after 72 hrs by ELISA. It counts as functional, organism-based, Hepacivirus hominis. Conditions: genotype 1b. In short, it runs like this: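 GS4.1 cells are Huh-7 cells carrying a genotype 1b subgenomic replicon, kept in 0.5 mg/mL G418. They were seeded at 7.5×10^3 cells/well with two-fold serial dilutions of compound (top 75 μM) and incubated 72 h at 37 °C. Huh-7 cells without the replicon served as negative control. NS4A was measured by cell ELISA with anti-NS4A mAb A-236, peroxidase and o-phenylenediamine, A492. EC50 came from four-parameter sigmoidal fit.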
In general terms: Protection from cytopathic effect is a common read-out in antiviral testing.

Series [9] can be described thus: Selectivity index, […] for human GS4.1 cells. Summed up: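 Both values come from GS4.1 replicon cells treated 72 h with two-fold serial dilutions (top 75 μM). EC50 was from NS4A ELISA with a four-parameter sigmoidal fit. CC50 was from a tetrazolium-based Aqueous One cell proliferation readout.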
Series [10] in a line: Inhibition of Bovine viral diarrhea virus 1-NADL recombinant NS5B Cdelta 21 RNA dependent RNA polymerase expressed in Escherichia coli (DE3) using GTP as substrate preincubated for 30 mins before substrate addition measured after 120 mins by fluorescence assay.
Series [11] is described as follows: Inhibition of HCV1b BK 6xHis-tagged recombinant NS5B Cdelta 21 RNA dependent RNA polymerase expressed in Escherichia coli (DE3) using GTP as substrate preincubated for 30 mins before substrate addition measured after 120 mins by fluorescence assay. The arrangement: species or system Hepatitis C virus (isolate BK). In short, it runs like this: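 His-tagged NS5B (BVDV C-terminal Δ24; HCV1b Δ21) from E. coli Rosetta 2(DE3)pLysS, Ni-NTA purified, 500–600 ng per 20 μL. The template was poly(rC) 10 μg/mL and the primer oligo(rG)12 0.1 μg/mL, with GTP 80 μM. Buffer: 20 mM Tris pH 7.0, 0.5 mM MnCl2 or 5 mM MgCl2, 5% DMSO. Enzyme/drug 30 min at RT, then GTP added; 120 min at 37 °C (BVDV) or 25 °C (HCV). Read-out was dsRNA dye fluorescence (ex 480/em 520). IC50 from dose–response fits.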

Each structure is given as a SMILES string.

With `O=[N+]([O-])c1ccc(-c2nc3cc4cccnc4c(Cl)c3[nH]2)cc1`, the CC50 in the series with CCRF-CEM is 49 µM; in the series with WIL2-NS, more than 100 µM; with MCF7, more than 100 µM; in the series with SK-MES-1, more than 100 µM; in the series on DU-145, more than 100 µM; in [4] it was more than 100 µM. In addition, the values for the CC50 in series [5] and in [8] were more than 100 µM and 12 µM, respectively. The CC50 at 96 h in series [1] and in series [2] was more than 100 µM each time. The EC50 was more than 100 µM in [3]; more than 100 µM in the series with Coxsackievirus B5; more than 100 µM with Poliovirus 1; more than 100 µM in the series with Human orthopneumovirus; more than 100 µM in [6]; 3.1 µM in the series with Hepatitis C virus. The “Selectivity Index” value in series [7] is more than 100; in series [9], 4. Besides, the results for the IC50 in [10] and in [11] were 0.06 µM and 8 µM, respectively.

One may read the CC50 as the concentration at which the toxic effect on the cells reaches its halfway point. The term EC50 denotes the concentration at which the effect is half-maximal. As usually defined, the IC50 is the concentration that inhibits the measured activity by half.
